Values belong to the compound of their own block, whether it stands above or below them.
Assays:
[1] = target: PI3-kinase p110-alpha/p85-alpha (Homo sapiens, UniProt P42336); assay: Inhibition of His-tagged human full length PI3Kalpha coexpressed with p85 alpha in baculovirus expression system using PIP2 peptide as substrate incubated for 1 hr in presence ATP by Kinase-Glo assay
NCI-H460 = assay: Antiproliferative activity against human NCI-H460 cells harboring PIK3CA mutation assessed as reduction in cell viability after 3 days by CellTiter-Glo luminescence assay; format: functional, cell-based; settings: NCI-H460, 72 h
Method in brief: (§1)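 ATCC lines, 10% FBS: T47D, H1975, H460 in RPMI1640; U87MG in DMEM; A549 in F12K. Seeded 3×10^3 per well the day before, exposed to 3-fold serial dilutions or DMSO for 3 days at 37 °C, 5% CO2; CellTiter-Glo luminescence.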

[2] = target: Serine/threonine-protein kinase mTOR (Homo sapiens, UniProt P42345); assay: Inhibition of N-terminal FLAG-tagged human recombinant mTOR (1362 to end residues) using ULight-4E-BP1 (Thr37/46) peptide as substrate incubated for 1 hr in presence of ATP by Lance Ultra assay
Method in brief: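 ULight-4E-BP1 (Thr37/46) peptide with 13 µM ATP; 1 h at room temperature. Stopped with EDTA quench buffer plus Eu-anti-phospho-4E-BP1, 15 min shake and 60 min equilibration, TR-FRET read. IC50 from inhibition curves; average of at least two runs.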

NCI-H1975 = assay: Antiproliferative activity against human NCI-H1975 cells harboring PIK3CA mutation assessed as reduction in cell viability after 3 days by CellTiter-Glo luminescence assay; format: functional, cell-based; settings: NCI-H1975, 72 h; method in brief: as §1
[3] = target: PI3-kinase p110-delta/p85-alpha (Homo sapiens, UniProt O00329); assay: Inhibition of N-terminal His6-tagged human recombinant full length PI3Kdelta co-expressed with human recombinant full length P85alpha in baculovirus infected Sf21 cells using PIP2 peptide as substrate incubated for 2 hrs in presence ATP by ADP-Glo Kinase Assay
Sequence of PI3-kinase p110-delta/p85-alpha (P27986 whole entry): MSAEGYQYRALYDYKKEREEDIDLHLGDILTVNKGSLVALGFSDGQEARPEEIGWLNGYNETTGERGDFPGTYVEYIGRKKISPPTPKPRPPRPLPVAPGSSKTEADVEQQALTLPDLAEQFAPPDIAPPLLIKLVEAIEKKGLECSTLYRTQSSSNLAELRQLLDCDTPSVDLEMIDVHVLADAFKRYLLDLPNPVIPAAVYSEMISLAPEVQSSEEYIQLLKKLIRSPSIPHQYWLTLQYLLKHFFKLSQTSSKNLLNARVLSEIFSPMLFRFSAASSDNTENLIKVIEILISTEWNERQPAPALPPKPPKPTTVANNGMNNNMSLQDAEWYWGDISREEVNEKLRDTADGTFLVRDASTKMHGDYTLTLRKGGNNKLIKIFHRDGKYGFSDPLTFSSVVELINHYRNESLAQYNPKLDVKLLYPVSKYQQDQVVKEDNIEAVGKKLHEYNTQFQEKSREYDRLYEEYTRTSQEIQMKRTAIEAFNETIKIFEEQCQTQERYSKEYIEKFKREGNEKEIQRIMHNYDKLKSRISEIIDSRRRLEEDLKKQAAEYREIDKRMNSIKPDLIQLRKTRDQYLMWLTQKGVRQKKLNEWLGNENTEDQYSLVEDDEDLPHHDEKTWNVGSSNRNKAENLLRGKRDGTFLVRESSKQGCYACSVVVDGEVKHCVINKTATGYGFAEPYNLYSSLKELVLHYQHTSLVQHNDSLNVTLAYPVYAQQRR
Sequence of PI3-kinase p110-delta/p85-alpha (O00329 whole entry): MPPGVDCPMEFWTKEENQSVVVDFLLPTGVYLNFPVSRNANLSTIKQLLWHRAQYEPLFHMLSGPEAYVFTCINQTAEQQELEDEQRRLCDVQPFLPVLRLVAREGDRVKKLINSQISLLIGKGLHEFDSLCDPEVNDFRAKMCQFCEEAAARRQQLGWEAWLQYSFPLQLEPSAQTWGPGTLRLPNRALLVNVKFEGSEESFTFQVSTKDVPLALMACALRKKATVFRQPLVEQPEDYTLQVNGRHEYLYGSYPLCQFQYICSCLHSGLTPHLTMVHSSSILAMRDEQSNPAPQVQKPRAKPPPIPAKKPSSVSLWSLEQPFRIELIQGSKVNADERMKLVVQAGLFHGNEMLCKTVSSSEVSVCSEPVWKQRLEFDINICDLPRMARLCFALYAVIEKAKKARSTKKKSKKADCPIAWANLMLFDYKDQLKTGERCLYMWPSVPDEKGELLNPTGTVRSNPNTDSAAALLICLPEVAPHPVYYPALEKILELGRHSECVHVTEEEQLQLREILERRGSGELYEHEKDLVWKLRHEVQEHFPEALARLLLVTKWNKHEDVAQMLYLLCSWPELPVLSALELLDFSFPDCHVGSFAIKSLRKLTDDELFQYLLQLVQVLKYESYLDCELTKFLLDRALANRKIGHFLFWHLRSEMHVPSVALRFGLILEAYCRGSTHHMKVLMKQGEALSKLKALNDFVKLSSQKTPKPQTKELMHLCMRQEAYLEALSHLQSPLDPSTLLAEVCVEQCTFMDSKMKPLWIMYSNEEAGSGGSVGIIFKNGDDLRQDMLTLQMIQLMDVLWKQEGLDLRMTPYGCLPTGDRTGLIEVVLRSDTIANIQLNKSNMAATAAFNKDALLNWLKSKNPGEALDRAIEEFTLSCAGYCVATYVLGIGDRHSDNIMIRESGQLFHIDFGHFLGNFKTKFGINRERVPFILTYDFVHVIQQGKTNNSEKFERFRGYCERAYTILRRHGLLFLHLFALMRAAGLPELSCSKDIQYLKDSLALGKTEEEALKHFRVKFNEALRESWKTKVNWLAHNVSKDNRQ
Method in brief: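 ADP-Glo reagent 1 for 40 min, then reagent 2 with 60 min equilibration. IC50 from inhibition curves; average of at least two runs.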

[4] = target: Phosphatidylinositol 4,5-bisphosphate 3-kinase catalytic subunit gamma isoform (Homo sapiens, UniProt P48736); assay: Inhibition of GST-tagged human recombinant PI3Kgamma catalytic domain (468 to 1203 residues) expressed in insect cells using PIP2 peptide as substrate incubated for 1 hr in presence ATP by ADP-Glo Kinase Assay
Sequence of Phosphatidylinositol 4,5-bisphosphate 3-kinase catalytic subunit gamma isoform (P48736 whole entry, the tested form may be a part, canonical isoform): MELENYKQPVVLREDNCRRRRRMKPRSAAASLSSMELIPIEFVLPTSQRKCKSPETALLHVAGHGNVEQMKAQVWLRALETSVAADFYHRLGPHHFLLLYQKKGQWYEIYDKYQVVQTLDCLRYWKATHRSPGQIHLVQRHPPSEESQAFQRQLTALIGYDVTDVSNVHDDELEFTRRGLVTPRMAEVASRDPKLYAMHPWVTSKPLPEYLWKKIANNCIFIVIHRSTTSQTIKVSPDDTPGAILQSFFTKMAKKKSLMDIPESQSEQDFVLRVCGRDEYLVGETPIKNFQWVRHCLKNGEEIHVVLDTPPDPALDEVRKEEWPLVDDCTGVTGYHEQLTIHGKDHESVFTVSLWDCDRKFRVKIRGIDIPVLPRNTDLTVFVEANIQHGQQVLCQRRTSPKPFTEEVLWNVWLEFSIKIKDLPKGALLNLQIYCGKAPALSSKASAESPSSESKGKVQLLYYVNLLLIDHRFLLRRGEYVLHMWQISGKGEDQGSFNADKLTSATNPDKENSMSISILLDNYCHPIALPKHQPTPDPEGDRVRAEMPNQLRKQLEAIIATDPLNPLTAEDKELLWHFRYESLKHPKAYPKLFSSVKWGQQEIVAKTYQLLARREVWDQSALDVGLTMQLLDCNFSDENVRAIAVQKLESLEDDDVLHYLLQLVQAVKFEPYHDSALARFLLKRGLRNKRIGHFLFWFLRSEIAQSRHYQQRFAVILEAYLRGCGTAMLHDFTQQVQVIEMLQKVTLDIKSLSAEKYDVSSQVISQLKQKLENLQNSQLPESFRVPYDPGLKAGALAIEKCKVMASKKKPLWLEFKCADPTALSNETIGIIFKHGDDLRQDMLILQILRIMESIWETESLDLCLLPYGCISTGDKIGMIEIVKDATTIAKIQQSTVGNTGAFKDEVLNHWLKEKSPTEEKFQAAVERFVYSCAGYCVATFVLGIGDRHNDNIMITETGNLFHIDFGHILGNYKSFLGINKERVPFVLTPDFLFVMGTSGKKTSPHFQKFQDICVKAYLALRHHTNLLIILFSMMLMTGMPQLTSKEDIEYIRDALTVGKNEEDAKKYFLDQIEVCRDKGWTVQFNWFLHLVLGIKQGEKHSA
Method in brief: (§2)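 ADP-Glo reagent 1 for 40 min, then reagent 2 with 60 min equilibration before reading. IC50 taken from inhibition curves; average of at least two runs.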

T47D = assay: Antiproliferative activity against human T47D cells harboring PIK3CA mutation assessed as reduction in cell viability after 3 days by CellTiter-Glo luminescence assay; format: functional, cell-based; settings: 72 h; method in brief: as §1
U-87 MG = assay: Antiproliferative activity against human U87MG cells harboring PTEN deletion assessed as reduction in cell viability after 3 days by CellTiter-Glo luminescence assay; format: functional, cell-based, U-87MG ATCC; settings: 72 h; method in brief: as §1
PI3K p110 beta/p85 alpha = PI3K p110 beta/p85 alpha (Homo sapiens, UniProt P42338); assay: Inhibition of N-terminal His6-tagged human recombinant full length PI3Kbeta co-expressed with human recombinant full length P85alpha in baculovirus infected Sf21 cells using PIP2 peptide as substrate incubated for 1 hr in presence ATP by ADP-Glo Kinase Assay; method in brief: as §2
Sequence of PI3K p110 beta/p85 alpha (P27986 whole entry): as the sequence (P27986 whole entry) above
Sequence of PI3K p110 beta/p85 alpha (P42338 whole entry): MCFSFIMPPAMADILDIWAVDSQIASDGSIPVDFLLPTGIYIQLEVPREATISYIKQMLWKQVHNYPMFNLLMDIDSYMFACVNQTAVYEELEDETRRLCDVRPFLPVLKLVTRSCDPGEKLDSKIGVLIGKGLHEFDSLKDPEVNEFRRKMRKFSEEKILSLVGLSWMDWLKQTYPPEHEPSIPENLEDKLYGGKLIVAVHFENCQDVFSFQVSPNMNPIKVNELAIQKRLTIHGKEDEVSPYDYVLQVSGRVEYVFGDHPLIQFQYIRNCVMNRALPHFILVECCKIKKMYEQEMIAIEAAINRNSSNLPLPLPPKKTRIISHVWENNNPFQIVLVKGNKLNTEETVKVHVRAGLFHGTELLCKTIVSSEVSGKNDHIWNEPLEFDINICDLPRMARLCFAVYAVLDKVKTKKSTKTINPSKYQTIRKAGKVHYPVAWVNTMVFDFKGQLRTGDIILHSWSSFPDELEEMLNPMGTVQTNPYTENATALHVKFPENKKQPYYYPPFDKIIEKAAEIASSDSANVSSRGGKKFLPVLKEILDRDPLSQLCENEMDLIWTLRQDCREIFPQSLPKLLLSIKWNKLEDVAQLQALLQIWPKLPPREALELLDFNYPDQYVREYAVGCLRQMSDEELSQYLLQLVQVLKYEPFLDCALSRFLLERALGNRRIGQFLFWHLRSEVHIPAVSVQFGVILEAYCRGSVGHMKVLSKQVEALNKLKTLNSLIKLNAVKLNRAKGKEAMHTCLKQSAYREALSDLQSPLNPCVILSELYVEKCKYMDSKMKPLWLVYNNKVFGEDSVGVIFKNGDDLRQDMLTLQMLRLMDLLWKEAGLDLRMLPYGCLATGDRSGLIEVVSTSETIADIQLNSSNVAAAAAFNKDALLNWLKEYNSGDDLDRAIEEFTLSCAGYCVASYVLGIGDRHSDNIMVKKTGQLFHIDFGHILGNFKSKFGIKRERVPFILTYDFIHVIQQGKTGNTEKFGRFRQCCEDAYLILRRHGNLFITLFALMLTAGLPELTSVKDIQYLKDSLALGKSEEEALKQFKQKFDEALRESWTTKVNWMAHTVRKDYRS

A549 = assay: Antiproliferative activity against human A549 cells assessed as reduction in cell viability after 3 days by CellTiter-Glo luminescence assay; format: functional, cell-based; settings: A549, 72 h; method in brief: as §1
[5] = target: Phosphatidylinositol 4,5-bisphosphate 3-kinase catalytic subunit alpha isoform (Homo sapiens) (UniProt P42336); assay: Inhibition of PI3Kalpha in human T47D cells assessed as inhibition of insulin-stimulated Akt phosphorylation at Ser473 residue at 1 uM preincubated for 2 hrs followed by incubation with insulin for 2 hrs by western blot analysis relative to control; format: cell-based; settings: time 4.0 hrs
Method in brief: (§3)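 T47D cells given compound at 37 °C for 2 h, then stimulated with 1 µg/mL insulin for 2 h; lysed in RIPA with protease/phosphatase inhibitors and 1 mM PMSF; BCA-normalised SDS-PAGE, PVDF blot probed overnight at 4 °C for total Akt and pAkt Ser473, infrared secondary detection.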

[6] = target: Phosphatidylinositol 4,5-bisphosphate 3-kinase catalytic subunit alpha isoform (Homo sapiens) (UniProt P42336); assay: Inhibition of PI3Kalpha in human T47D cells assessed as inhibition of insulin-stimulated Akt phosphorylation at Ser473 residue at 0.1 uM preincubated for 2 hrs followed by incubation with insulin for 2 hrs by western blot analysis relative to control; format: cell-based; settings: time 4.0 hrs; method in brief: as §3
[7] = target: Phosphatidylinositol 4,5-bisphosphate 3-kinase catalytic subunit alpha isoform (Homo sapiens) (UniProt P42336); assay: Inhibition of PI3Kalpha in human T47D cells assessed as inhibition of insulin-stimulated Akt phosphorylation at Ser473 residue at 3 uM preincubated for 2 hrs followed by incubation with insulin for 2 hrs by western blot analysis relative to control; format: cell-based; settings: time 4.0 hrs; method in brief: as §3
[8] = target: Phosphatidylinositol 4,5-bisphosphate 3-kinase catalytic subunit alpha isoform (Homo sapiens) (UniProt P42336); assay: Inhibition of PI3Kalpha in human T47D cells assessed as inhibition of insulin-stimulated Akt phosphorylation at Ser473 residue at 0.3 uM preincubated for 2 hrs followed by incubation with insulin for 2 hrs by western blot analysis relative to control; format: cell-based; settings: time 4.0 hrs; method in brief: as §3

Sequence of PI3-kinase p110-alpha/p85-alpha (P27986 whole entry): as the sequence (P27986 whole entry) above
Sequence of PI3-kinase p110-alpha/p85-alpha (P42336 whole entry): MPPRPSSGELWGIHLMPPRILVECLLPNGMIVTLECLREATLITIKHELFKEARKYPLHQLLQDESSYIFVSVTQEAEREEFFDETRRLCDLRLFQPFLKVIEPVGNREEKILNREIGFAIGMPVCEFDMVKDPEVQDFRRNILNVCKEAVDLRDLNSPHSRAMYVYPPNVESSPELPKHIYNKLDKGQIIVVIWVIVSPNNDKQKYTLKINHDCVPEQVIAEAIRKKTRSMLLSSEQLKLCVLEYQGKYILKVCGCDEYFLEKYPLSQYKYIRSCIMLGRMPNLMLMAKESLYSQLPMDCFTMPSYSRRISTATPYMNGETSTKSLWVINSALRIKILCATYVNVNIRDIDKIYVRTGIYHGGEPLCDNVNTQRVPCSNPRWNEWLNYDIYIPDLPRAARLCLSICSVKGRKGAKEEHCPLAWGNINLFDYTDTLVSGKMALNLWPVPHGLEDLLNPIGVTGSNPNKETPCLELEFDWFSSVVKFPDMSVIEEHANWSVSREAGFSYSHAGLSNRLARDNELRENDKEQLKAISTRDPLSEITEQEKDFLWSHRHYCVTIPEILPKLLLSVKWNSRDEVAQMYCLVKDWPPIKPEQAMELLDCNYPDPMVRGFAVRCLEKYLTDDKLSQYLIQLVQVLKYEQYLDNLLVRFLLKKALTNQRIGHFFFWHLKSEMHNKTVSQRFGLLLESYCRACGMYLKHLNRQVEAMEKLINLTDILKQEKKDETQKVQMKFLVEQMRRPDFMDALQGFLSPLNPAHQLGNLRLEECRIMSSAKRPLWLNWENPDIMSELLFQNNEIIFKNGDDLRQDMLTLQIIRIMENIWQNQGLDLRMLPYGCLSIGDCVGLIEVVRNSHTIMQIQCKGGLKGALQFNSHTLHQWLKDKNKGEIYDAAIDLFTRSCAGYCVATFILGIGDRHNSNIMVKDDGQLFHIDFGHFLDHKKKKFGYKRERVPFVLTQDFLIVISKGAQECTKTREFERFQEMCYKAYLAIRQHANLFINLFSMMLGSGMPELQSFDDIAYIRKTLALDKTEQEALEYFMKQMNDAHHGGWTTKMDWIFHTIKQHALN

IC50 [1]: 0.407 µM
Compound: N#Cc1c(N2CCOCC2)sc(-c2nc[nH]n2)c1-c1ccc(NC(=O)Nc2ccc(F)c(Cl)c2)cc1

IC50 [1]: 0.0755 µM
Compound: N#Cc1c(N2CCOCC2)sc(-c2nc[nH]n2)c1-c1ccc(NC(=O)N/N=C/c2ccc(F)cc2)cc1

IC50 [1]: 0.344 µM
Compound: Cc1cccc(C)c1NC(=O)Nc1ccc(-c2c(-c3nc[nH]n3)sc(N3CCOCC3)c2C#N)cc1

IC50 (NCI-H460): 1.22 µM
IC50 [2]: 0.598 µM
IC50 (NCI-H1975): 12.9 µM
IC50 [3]: 0.074 µM
IC50 [4]: 0.204 µM
IC50 (T47D): 2.68 µM
IC50 (U-87 MG): 12.3 µM
IC50 [1]: 0.0133 µM
IC50 (PI3K p110 beta/p85 alpha): 0.074 µM
IC50 (A549): 19.4 µM
Compound: N#Cc1c(N2CCOCC2)sc(-c2nc[nH]n2)c1-c1ccc(NC(=O)N/N=C/c2ccco2)cc1

IC50 (NCI-H460): 0.12 µM
IC50 (NCI-H1975): 0.94 µM
inhibition [5]: 83%
IC50 (T47D): 0.34 µM
IC50 (U-87 MG): 2.31 µM
IC50 (A549): 3.58 µM
inhibition [6]: 65%
inhibition [7]: 86%
inhibition [8]: 73%
Compound: N#Cc1ccc(-c2c(-c3ncn[nH]3)sc(N3CCOCC3)c2C#N)c(F)c1

IC50 [2]: 1.46 µM
Compound: Cc1nc(NC(=O)N2CCC[C@H]2C(N)=O)sc1-c1ccnc(C(C)(C)C(F)(F)F)c1 [ALPELISIB]

IC50 [1]: 0.239 µM
Compound: N#Cc1c(N2CCOCC2)sc(-c2nc[nH]n2)c1-c1ccc(NC(=O)Nc2cccc(Br)c2)cc1

IC50 [1]: 0.631 µM
Compound: N#Cc1c(N2CCOCC2)sc(-c2nc[nH]n2)c1-c1ccc(NC(=O)N/N=C/c2ccc(OC(F)(F)F)cc2)cc1

IC50 [1]: 0.0898 µM
Compound: N#Cc1c(N2CCOCC2)sc(-c2nc[nH]n2)c1-c1ccc(NC(=O)N/N=C/c2cccc(Br)c2)cc1

IC50 [2]: 4.06 µM
IC50 [3]: 0.015 µM
IC50 [4]: 0.06 µM
IC50 [1]: 0.0054 µM
IC50 (PI3K p110 beta/p85 alpha): 0.124 µM
Compound: N#Cc1ccc(-c2c(-c3nnc[nH]3)sc(N3CCOCC3)c2C#N)c(F)c1

IC50 [1]: 0.11 µM
Compound: COc1cc(/C=N/NC(=O)Nc2ccc(-c3c(-c4nc[nH]n4)sc(N4CCOCC4)c3C#N)cc2)cc(OC)c1OC

IC50 [1]: 0.105 µM
Compound: COc1ccccc1NC(=O)Nc1ccc(-c2c(-c3nc[nH]n3)sc(N3CCOCC3)c2C#N)cc1

IC50 [1]: 0.29 µM
Compound: N#Cc1ccc(NC(=O)Nc2ccc(-c3c(-c4nc[nH]n4)sc(N4CCOCC4)c3C#N)cc2)cc1

IC50 [1]: 0.403 µM
Compound: N#Cc1c(N2CCOCC2)sc(-c2nc[nH]n2)c1-c1ccc(NC(=O)Nc2ccc(C(F)(F)F)cc2)cc1

IC50 [1]: 0.835 µM
Compound: N#Cc1c(N2CCOCC2)sc(-c2nc[nH]n2)c1-c1ccc(NC(=O)Nc2ccc(OC(F)(F)F)cc2)cc1

IC50 [1]: 0.0766 µM
Compound: N#Cc1c(N2CCOCC2)sc(-c2nc[nH]n2)c1-c1ccc(NC(=O)N/N=C/c2ccccc2)cc1

IC50 [1]: 0.151 µM
Compound: N#Cc1c(N2CCOCC2)sc(-c2nc[nH]n2)c1-c1ccc(NC(=O)Nc2cccc(F)c2)cc1

IC50 [1]: 0.0958 µM
Compound: Cc1ccc(NC(=O)Nc2ccc(-c3c(-c4nc[nH]n4)sc(N4CCOCC4)c3C#N)cc2)cc1

IC50 [1]: 0.0219 µM
Compound: N#Cc1c(N2CCOCC2)sc(-c2nc[nH]n2)c1-c1ccc(NC(=O)N/N=C/c2ccc(O)c(O)c2)cc1

IC50 [1]: 0.116 µM
Compound: N#Cc1c(N2CCOCC2)sc(-c2nc[nH]n2)c1-c1ccc(NC(=O)Nc2ccccc2)cc1

IC50 [1]: 0.072 µM
Compound: COc1ccc(/C=N/NC(=O)Nc2ccc(-c3c(-c4nc[nH]n4)sc(N4CCOCC4)c3C#N)cc2)cc1

IC50 (NCI-H460): 0.59 µM
IC50 [2]: 1.66 µM
IC50 (NCI-H1975): 2.04 µM
IC50 [3]: 0.238 µM
IC50 [4]: 0.289 µM
IC50 (T47D): 0.52 µM
IC50 (U-87 MG): 3.35 µM
IC50 [1]: 0.0353 µM
IC50 (PI3K p110 beta/p85 alpha): 0.095 µM
IC50 (A549): 5.52 µM
Compound: N#Cc1c(N2CCOCC2)sc(-c2nc[nH]n2)c1-c1ccc(NC(=O)Nc2ccc(F)cc2)cc1

IC50 [1]: 0.0203 µM
Compound: Cc1cc(/C=N/NC(=O)Nc2ccc(-c3c(-c4nc[nH]n4)sc(N4CCOCC4)c3C#N)cc2)cc(C)c1O

IC50 (NCI-H460): 2.69 µM
IC50 [2]: 0.416 µM
IC50 (NCI-H1975): 11.2 µM
IC50 [3]: 0.049 µM
IC50 [4]: 0.274 µM
IC50 (T47D): 2.13 µM
IC50 (U-87 MG): 22.1 µM
IC50 [1]: 0.0065 µM
IC50 (PI3K p110 beta/p85 alpha): 0.053 µM
IC50 (A549): 18.5 µM
Compound: N#Cc1c(N2CCOCC2)sc(-c2nc[nH]n2)c1-c1ccc(NC(=O)N/N=C/c2ccccn2)cc1

IC50 [1]: 0.323 µM
Compound: N#Cc1c(N2CCOCC2)sc(-c2nc[nH]n2)c1-c1ccc(NC(=O)N/N=C/c2c(Cl)cccc2Cl)cc1

IC50 [1]: 0.0094 µM
Compound: N#Cc1c(N2CCOCC2)sc(-c2nc[nH]n2)c1-c1ccc(NC(=O)N/N=C/c2ccc[nH]2)cc1

IC50 (NCI-H460): 0.4 µM
IC50 [2]: 1.59 µM
IC50 (NCI-H1975): 1.52 µM
IC50 [3]: 0.334 µM
IC50 [4]: 0.302 µM
IC50 (T47D): 0.41 µM
IC50 (U-87 MG): 3.98 µM
IC50 [1]: 0.0223 µM
IC50 (PI3K p110 beta/p85 alpha): 0.089 µM
IC50 (A549): 4.19 µM
Compound: N#Cc1c(N2CCOCC2)sc(-c2nc[nH]n2)c1-c1ccc(NC(=O)Nc2ccccc2F)cc1

IC50 (NCI-H460): 1.39 µM
IC50 [2]: 0.489 µM
IC50 (NCI-H1975): 9.76 µM
IC50 [3]: 0.072 µM
IC50 [4]: 0.44 µM
IC50 (T47D): 2.22 µM
IC50 (U-87 MG): 13 µM
IC50 [1]: 0.0177 µM
IC50 (PI3K p110 beta/p85 alpha): 0.043 µM
IC50 (A549): 12.7 µM
Compound: N#Cc1c(N2CCOCC2)sc(-c2nc[nH]n2)c1-c1ccc(NC(=O)N/N=C/c2cccc(O)c2)cc1
